Data published in ChEMBL document CHEMBL3102692 (Bioorg Med Chem Lett, 2014).
pIC50: −log10 of the molar value. Calls of active or inactive are those of the source. The rule behind the calls is not given here.

Experiments:
Beta-secretase 1 [1] = target: T1, Beta-secretase 1 (Homo sapiens, UniProt P56817); experiment: Non-competitive inhibition of recombinant BACE1 (unknown origin) by Lineweaver-Burk plot analysis
Beta-secretase 1 [2] = target: T1, Beta-secretase 1; experiment: Inhibition of recombinant BACE1 (unknown origin)
Beta-secretase 1 [3] = target: T1, Beta-secretase 1; experiment: Inhibition of recombinant BACE1 (unknown origin) at 0.67 mM
Beta-secretase 1 [4] = target: T1, Beta-secretase 1; experiment: Inhibition of recombinant BACE1 (unknown origin) at 1.3 mM
Summary of the method: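 Recombinant BACE1 was incubated with a synthetic dodecapeptide substrate carrying the Swedish-type BACE1 cleavage sequence, in 40 mM AcONa buffer (pH 4.0) with 10% glycerol, 10 mM DTT and 4 M NaCl. The reaction mixture was analysed by reversed-phase C18 HPLC using a 10–40% MeCN gradient over 30 min in aq 0.1% TFA. Inhibition was read from the decrease of the substrate.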

T1 sequence (P56817 whole entry): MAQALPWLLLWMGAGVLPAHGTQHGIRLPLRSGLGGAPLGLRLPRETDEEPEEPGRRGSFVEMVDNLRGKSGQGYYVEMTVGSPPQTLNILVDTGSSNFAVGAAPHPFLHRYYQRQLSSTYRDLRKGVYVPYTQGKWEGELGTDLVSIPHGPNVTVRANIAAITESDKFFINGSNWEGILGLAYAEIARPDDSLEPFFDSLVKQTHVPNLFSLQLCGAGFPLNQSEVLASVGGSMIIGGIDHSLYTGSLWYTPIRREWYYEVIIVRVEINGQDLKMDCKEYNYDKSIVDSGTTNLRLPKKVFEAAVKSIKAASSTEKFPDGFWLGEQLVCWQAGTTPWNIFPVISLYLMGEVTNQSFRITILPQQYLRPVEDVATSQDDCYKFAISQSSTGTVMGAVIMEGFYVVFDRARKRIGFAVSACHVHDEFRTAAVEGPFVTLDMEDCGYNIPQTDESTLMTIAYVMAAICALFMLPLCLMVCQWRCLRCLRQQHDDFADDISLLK

SMILES	inhibition (Beta-secretase 1 [3]) [%]	further results
O=C(/C=C(O)/C=C/c1ccccc1O)/C=C/c1ccc(O)c(O)c1	100	inhibition (Beta-secretase 1 [1]): Active; pIC50 (Beta-secretase 1 [2]): 3.60
COc1cc(/C=C/C(O)=C/C(=O)/C=C/c2ccc(O[Si](C)(C)C(C)(C)C)c(OC)c2)ccc1O		inhibition (Beta-secretase 1 [4]): 22%
COc1ccc(CCC(=O)C(C(C)C)C(O)CCc2ccc(OC)c(OC)c2)cc1OC (stereo unspecified)	1	
COc1cc(CCC(=O)CC(O)CCc2ccc(O)c(OC)c2)ccc1O (stereo unspecified)		inhibition (Beta-secretase 1 [4]): 7%
COc1ccc(/C=C/C(=O)/C=C(O)/C=C/c2ccc(OC)c(OC)c2)cc1OC	0	
COc1cc(/C=C/C(=O)/C(=C(O)/C=C/c2ccc(O)c(OC)c2)C(C)C)ccc1O	6	
COc1cc(/C=C/C(=O)/C=C(O)/C=C/c2ccc(Br)cc2)ccc1O	5	
COCCOCOc1ccc(/C=C/C(=O)/C=C(O)/C=C/c2ccc(OCOCCOC)c(OC)c2)cc1OC		inhibition (Beta-secretase 1 [4]): 19%
O=C(/C=C(O)/C=C/c1c[nH]c2ccccc12)/C=C/c1ccc(O)c(O)c1	71	pIC50 (Beta-secretase 1 [2]): 3.35
COCCOCOc1ccc(CCC(=O)CC(O)CCc2ccc(OCOCCOC)c(OC)c2)cc1OC (stereo unspecified)		inhibition (Beta-secretase 1 [4]): 15%
COCCOCOc1ccc(CCC(=O)/C=C(\O)CCc2ccc(OCOCCOC)c(OC)c2)cc1OC		inhibition (Beta-secretase 1 [4]): 17%
COCCOCOC(=C\C(=O)/C=C/c1ccc(OCOCCOC)c(OC)c1)/C=C/c1ccc(OCOCCOC)c(OC)c1		inhibition (Beta-secretase 1 [4]): 36%
COc1ccc(/C=C/C(=O)/C(=C(O)/C=C/c2ccc(OC)c(OC)c2)C(C)C)cc1OC	4	
O=C(/C=C(O)/C=C/c1cccnc1)/C=C/c1ccc(O)c(O)c1	21	
COc1ccc(CCC(O)C(C(C)C)C(O)CCc2ccc(OC)c(OC)c2)cc1OC (stereo unspecified)	9	
COCCOCOc1ccc(/C=C/C(=O)/C=C(O)/C=C/c2ccc(O)c(OC)c2)cc1OC		inhibition (Beta-secretase 1 [4]): 17%
COc1cc(CCC(=O)/C=C(\O)CCc2ccc(O)c(OC)c2)ccc1O		inhibition (Beta-secretase 1 [4]): 7%

Continued, in another order:

inhibition (Beta-secretase 1 [3]) [%]	SMILES	further results
5	COc1ccc(CCCC(C(=O)CCc2ccc(OC)c(OC)c2)C(C)C)cc1OC (stereo unspecified)	
7	COCOc1ccc(/C=C/C(=O)/C=C(O)/C=C/c2ccc(OCOC)c(OC)c2)cc1OC	
26	O=C(/C=C(O)/C=C/c1ccccc1)/C=C/c1ccc(O)c(O)c1	
35	COc1cc(/C=C/C(O)=C/C(=O)/C=C/c2ccc(O)cc2)ccc1O [DEMETHOXYCURCUMIN]	pIC50 (Beta-secretase 1 [2]): 2.80
33	O=C(/C=C(O)/C=C/c1cccc(O)c1)/C=C/c1cccc(O)c1	
21	N#Cc1cccc(/C=C/C(O)=C/C(=O)/C=C/c2ccc(O)c(O)c2)c1	
47	COc1ccccc1/C=C/C(O)=C/C(=O)/C=C/c1ccc(O)c(O)c1	pIC50 (Beta-secretase 1 [2]): 2.85
30	O=C(/C=C(O)/C=C/c1ccc[nH]1)/C=C/c1ccc(O)c(O)c1	
1	O=C(/C=C(O)/C=C/c1ccccc1)/C=C/c1ccccc1	
25	O=C(/C=C(O)/C=C/c1ccc(O)c(O)c1)/C=C/c1ccc(O)c(O)c1	pIC50 (Beta-secretase 1 [2]): 2.66
18	O=C(/C=C(O)/C=C/c1ccc(O)cc1)/C=C/c1ccc(O)c(O)c1	
18	O=C(/C=C(O)/C=C/c1cccc([N+](=O)[O-])c1)/C=C/c1ccc(O)c(O)c1	pIC50 (Beta-secretase 1 [2]): 2.74
